The term MIC denotes the smallest concentration in the dilution series that meets the test's criterion for growth inhibition. A lower MIC goes with a more susceptible organism.

The record followed here is ChEMBL document CHEMBL3259819, “Antimicrobial peptides from skin secretions of Hypsiboas pulchellus (Anura: Hylidae)” (J Nat Prod, 2014).

Data set [1] in a line: Hemolytic activity in human erythrocytes at 320 uM after 60 mins. It is filed as ADME, cell-based, Erythrocyte. As to conditions: read-out: Activity. In outline:
(§1)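 Human erythrocytes came from heparinized blood, were washed three times in saline and pelleted, then suspended at 0.4% (v/v) in isotonic saline. 1 mL cells was mixed with 1 mL peptide dilution and held 60 min at 37 °C. After centrifugation, supernatant absorbance was read at 405 nm, with lysis by 1% Triton X-100 set as 100%.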

Data set [2] in a line: Hemolytic activity in human erythrocytes assessed as lowest concentration required to hemolysis after 60 mins. It is filed as ADME, cell-based. As to conditions: erythrocyte, 1 h. In outline:
as §1

A short description of data set [3]: Therapeutic index, ratio of hemolytic activity in human erythrocytes assessed as lowest concentration required for hemolysis to MIC for Staphylococcus aureus. Conditions: read-out: TI. It is filed as cell-based. An outline of the steps: (§2)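 TI is the lowest hemolytic concentration divided by the MIC, calculated per peptide and strain. LHC is the lowest peptide concentration giving 100% hemolysis of human erythrocytes (60 min, 37 °C). Where 100% hemolysis was not reached at 320 μM, 640 μM was used. MICs came from microtiter broth dilution against E. coli ATCC 25922 or S. aureus ATCC 25929.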

Data set [4] in a line: Therapeutic index, ratio of hemolytic activity in human erythrocytes assessed as lowest concentration required for hemolysis to MIC for Escherichia coli. It is filed as cell-based. Conditions: read-out: TI. In outline: as §2
Data set [5] deals with Escherichia coli. Nature of the data set: Antimicrobial activity against Escherichia coli ATCC 25922 after 18 to 24 hrs by microtitre dilution method. Type of data set: functional. In outline: (§3)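 Modified microtiter broth dilution (Hancock method for AMPs). Strains were activated 24 h at 37 °C in Mueller-Hinton broth, and the inoculum was set to 5 × 10^7 cfu/mL. Tests ran in diluted MHB for 18 to 24 h at 37 °C. Peptides were solubilised in water with 10% acetic acid; the top assay concentration was 1280 μg/mL. MIC is the lowest concentration inhibiting growth.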

Data set [6] concerns Staphylococcus aureus. Kind of data set: Antimicrobial activity against Staphylococcus aureus ATCC 25929 after 18 to 24 hrs by microtitre dilution method. Type of data set: functional. An outline of the steps: as §3
Data set [7] can be described thus: Hemolytic activity in human erythrocytes at 20 uM after 60 mins. It is filed as ADME, cell-based, Erythrocyte. As to conditions: read-out: Activity. In outline:
as §1

For a further data set, the system named is Pseudomonas aeruginosa. Kind of data set: Antimicrobial activity against Pseudomonas aeruginosa. Type of data set: functional.
Data set [8] relates to Staphylococcus aureus. Nature of the data set: Antimicrobial activity against Staphylococcus aureus. Type of data set: functional.
The test system of data set [9] is Escherichia coli. Nature of the data set: Antimicrobial activity against Escherichia coli. Type of data set: functional.
The nature of data set [10]: Toxicity in erythrocytes (unknown origin) assessed as hemolytic activity. Type of data set: cell-based, Erythrocyte. As to conditions: read-out: HD50 (the source's name). An outline of the steps: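 Human erythrocytes from heparinised blood, spun 3000 rpm for 10 min after three saline washes, used at 0.4% (v/v) in isotonic saline. Equal volumes incubated with increasing concentrations (0.4 to 4.4 mg/mL for extracts) for 60 min at 37 °C. Cells spun at 3000 rpm for 5 min and supernatant A405 read. Lysis by 1% Triton X-100 served as 100%.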

For a further data set, the system named is Enterococcus faecalis. Nature of the data set: Antimicrobial activity against Enterococcus faecalis. Type of data set: functional.
The subject of a further data set is Bacillus subtilis. Kind of data set: Antimicrobial activity against Bacillus subtilis. Type of data set: functional.

Values after ≈ are worked out from the molar mass of the structure shown. Where a SMILES comes first, the peptide text is derived from it.

As to `CC(C)C[C@H](NC(=O)[C@H](CO)NC(=O)[C@@H]1CCCN1C(=O)[C@H](CO)NC(=O)[C@H](CC(C)C)NC(=O)[C@@H](N)CCCCN)C(=O)NCC(=O)N1CCC[C@H]1C(=O)N[C@H](C(=O)N[C@@H](CO)C(=O)N[C@@H](CCCCN)C(=O)NCC(=O)N[C@@H](CCCCN)C(=O)N[C@@H](CC(C)C)C(=O)N[C@@H](CC(C)C)C(=O)N[C@@H](C)C(=O)NCC(=O)N[C@@H](CCC(N)=O)C(=O)N[C@@H](CCCNC(=N)N)C(N)=O)C(C)C` (H-KLSPSLGPVSKGKLLAGQR-NH2), the hemolysis at 1 h, 320 µM in data set [1] worked out at 100%. In addition, the MHC in data set [2] turned out to be 320 µM. Further, the selectivity ratio in [3] was 4.9; in data set [4] it was 9.7. In addition, the MIC is 33 µM (≈ 63.9 µg/mL) against Escherichia coli [5] and 66 µM (≈ 128 µg/mL) with Staphylococcus aureus [6].
For the molecule `CC(C)C[C@H](NC(=O)CNC(=O)[C@H](C)NC(=O)[C@H](CC(C)C)NC(=O)[C@H](CC(C)C)NC(=O)[C@@H](NC(=O)[C@H](CCCCN)NC(=O)[C@H](CC(C)C)NC(=O)[C@H](CC(C)C)NC(=O)[C@H](C)NC(=O)[C@@H]1CCCN1C(=O)[C@H](CC(C)C)NC(=O)[C@H](C)NC(=O)[C@@H](NC(=O)CNC(=O)[C@H](CC(C)C)NC(=O)[C@@H](N)CCCNC(=N)N)[C@@H](C)O)[C@@H](C)O)C(=O)N[C@@H](CC(N)=O)C(=O)NCC(N)=O` (H-RLGTALPALLKTLLAGLNG-NH2), the MHC in data set [2] came out at 25 µM. The selectivity ratio in data set [3] and in data set [4] was 1.5 each time. For the same molecule, the hemolysis at 1 h, 20 µM in [7] was above 90%. The MIC in the data set with Escherichia coli [5] and with Staphylococcus aureus [6] was 17 µM (≈ 32.2 µg/mL) each time.
As for `CC(C)C[C@H](NC(=O)[C@H](C)NC(=O)[C@@H](NC(=O)[C@H](CCCCN)NC(=O)CNC(=O)[C@@H](NC(=O)[C@@H](NC(=O)[C@H](CCCCN)NC(=O)CNC(=O)[C@H](CC(C)C)NC(=O)[C@H](CO)NC(=O)[C@H](CCCCN)NC(=O)[C@H](CC(C)C)NC(=O)[C@H](CCCCN)NC(=O)[C@H](CC(=O)O)NC(=O)[C@H](CC(C)C)NC(=O)[C@H](Cc1c[nH]c2ccccc12)NC(=O)[C@H](C)N)C(C)C)C(C)C)C(C)C)C(=O)NCC(=O)N[C@H](C(=O)N[C@@H](C)C(=O)N[C@@H](CCC(N)=O)C(=O)N[C@@H](CC(N)=O)C(=O)N[C@@H](Cc1ccc(O)cc1)C(=O)N[C@@H](CC(C)C)C(=O)N[C@@H](CC(N)=O)C(=O)N1CCC[C@H]1C(=O)N[C@@H](CCC(N)=O)C(=O)N[C@@H](CCC(N)=O)C(=O)O)C(C)C` (H-AWLDKLKSLGKVVGKVALGVAQNYLNPQQ-OH), the minimum inhibitory concentration (MIC) amounted to 10 µM (≈ 31.4 µg/mL) against Pseudomonas aeruginosa, 20 µM (≈ 62.8 µg/mL) in the data set with Staphylococcus aureus [8] and 5 µM (≈ 15.7 µg/mL) in the data set with Escherichia coli [9].
Take `CC[C@H](C)[C@H](N)C(=O)N[C@@H](Cc1ccccc1)C(=O)NCC(=O)N[C@@H](C)C(=O)N[C@H](C(=O)N[C@@H](CC(C)C)C(=O)N1CCC[C@H]1C(=O)N[C@@H](CC(C)C)C(=O)N[C@@H](C)C(=O)N[C@@H](CC(C)C)C(=O)NCC(=O)N[C@@H](C)C(=O)N[C@@H](CC(C)C)C(=O)N[C@@H](CCCCN)C(=O)N[C@@H](CC(N)=O)C(=O)N[C@@H](CC(C)C)C(=O)N[C@H](C(=O)N[C@@H](CCCCN)C(=O)O)[C@@H](C)CC)[C@@H](C)CC` (H-IFGAILPLALGALKNLIK-OH): in data set [10], the HC50 was 18 µM. Also, the MIC came out at 16 µM (≈ 29.8 µg/mL) in the data set with Enterococcus faecalis; 64 µM (≈ 119 µg/mL) against Pseudomonas aeruginosa; 8 µM (≈ 14.9 µg/mL) in the data set on Bacillus subtilis; 8 µM (≈ 14.9 µg/mL) in the data set on Staphylococcus aureus [8]; 32 µM (≈ 59.7 µg/mL) with Escherichia coli [9].
As for `CC[C@H](C)[C@H](NC(=O)CN)C(=O)N[C@@H](CC(C)C)C(=O)N[C@@H](CC(=O)O)C(=O)N[C@@H](C)C(=O)N[C@H](C(=O)N[C@@H](CCCCN)C(=O)N[C@@H](C)C(=O)N[C@H](C(=O)N[C@@H](C)C(=O)N[C@@H](CCCCN)C(=O)N[C@@H](C)C(=O)N[C@@H](C)C(=O)NCC(=O)O)[C@@H](C)CC)[C@@H](C)CC` (H-GILDAIKAIAKAAG-OH), the MIC with Pseudomonas aeruginosa came out at 64 µM (≈ 83.9 µg/mL); against Staphylococcus aureus [8], 8 µM (≈ 10.5 µg/mL); against Escherichia coli [9], 32 µM (≈ 42 µg/mL).
For `CC(C)C[C@H](NC(=O)[C@H](CC(C)C)NC(=O)[C@@H](NC(=O)[C@@H]1CCCN1C(=O)[C@H](CCCCN)NC(=O)[C@@H](N)[C@@H](C)O)[C@@H](C)O)C(=O)NCC(=O)N[C@@H](CC(C)C)C(=O)N1CCC[C@H]1C(=O)N[C@@H](CC(C)C)C(=O)NCC(=O)N[C@@H](C)C(=O)NCC(=O)N1CCC[C@H]1C(=O)N[C@@H](C)C(=O)N[C@@H](C)C(=O)NCC(=O)N1CCC[C@H]1C(=O)NCC(=O)N[C@@H](CCCCN)C(=O)N[C@@H](CCCNC(=N)N)C(N)=O` (H-TKPTLLGLPLGAGPAAGPGKR-NH2), the hemolysis at 1 h, 320 µM in data set [1] was at most 12%. The MHC in data set [2] worked out at 640 µM. Also, the selectivity ratio came out at 80 in data set [3] and 40 in data set [4]. Moreover, the results for the MIC in the data set on Escherichia coli [5] and against Staphylococcus aureus [6] were 16 µM (≈ 31.5 µg/mL) and 8 µM (≈ 15.8 µg/mL), respectively.
